GalR3 antag = GalR3 antagonists in HEK293 cells, primary screen, cell-based, fluorescence readout. Galanin receptor type 3 (Homo sapiens), O60755. HEK293 GalR3-CNG cAMP membrane potential fluorescence; galR3 body fused to GalR1 C-terminus. inhibition, % at 3 µM. 360,000 tested, 0.44% active;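 active means inhibition above the screen-wide average plus 3 SD, cut at about 13% in these data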;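 further: forskolin and galanin both at EC90 stimulate the cells; cAMP rise reported by CNG channel membrane potential dye signal; 0% = forskolin plus galanin with DMSO and 100% = forskolin alone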
Target sequence (O60755 1-299 limits assumed): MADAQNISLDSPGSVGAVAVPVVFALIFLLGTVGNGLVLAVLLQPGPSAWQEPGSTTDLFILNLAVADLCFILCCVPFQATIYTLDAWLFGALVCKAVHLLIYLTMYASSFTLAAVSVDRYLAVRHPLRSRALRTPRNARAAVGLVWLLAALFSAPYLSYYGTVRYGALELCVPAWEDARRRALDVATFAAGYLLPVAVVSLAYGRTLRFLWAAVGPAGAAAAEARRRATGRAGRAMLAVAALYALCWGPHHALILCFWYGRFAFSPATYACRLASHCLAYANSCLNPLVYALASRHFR
OX1R antag-1 = OX1R (HCRTR1) antagonists, primary screen, fluorescence, CHO/OX1R cells, Fluo-8 calcium, orexin A; Orexin/Hypocretin receptor type 1 (Homo sapiens), O43613; Fluo-8 calcium fluorescence; inhibition, % at 5 µM; 330,000 tested, 0.43% active; AID 434989, 2010;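 active means inhibition above its plate's threshold, mean inhibition of all tested compounds on the plate plus 3 SD, cut at about 37% in these data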;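 further: 0% = orexin A challenge wells and 100% = SB-334867-A antagonist wells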
Target sequence (O43613 whole entry, looked up): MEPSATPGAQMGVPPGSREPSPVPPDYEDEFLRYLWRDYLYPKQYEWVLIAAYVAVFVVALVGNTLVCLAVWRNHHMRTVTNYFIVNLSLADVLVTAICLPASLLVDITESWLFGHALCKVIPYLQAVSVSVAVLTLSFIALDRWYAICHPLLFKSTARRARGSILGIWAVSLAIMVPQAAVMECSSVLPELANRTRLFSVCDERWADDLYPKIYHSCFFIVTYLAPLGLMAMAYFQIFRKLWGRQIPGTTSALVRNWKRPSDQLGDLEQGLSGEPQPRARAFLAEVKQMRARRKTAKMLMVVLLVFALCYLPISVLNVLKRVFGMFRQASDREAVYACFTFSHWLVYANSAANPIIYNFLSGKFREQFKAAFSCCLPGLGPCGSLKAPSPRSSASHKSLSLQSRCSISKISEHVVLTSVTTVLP
CHO parental Ca = ATP-evoked calcium signal inhibitors, parental CHO, primary screen, counter-screen for OX1R antagonist project, cell-based, fluorescence, Fluo-8 calcium dye. parental CHO-K1, ATP-induced calcium, Fluo-8 fluorescence. 330,000 tested, 0.63% active. AID 463079, 2010. inhibition, % at 5.6 µM;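 active means inhibition above that plate's mean sample inhibition plus 3 SD, cut at about 26% in these data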;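 further: 0% = ATP-challenged DMSO wells and 100% = DMSO wells without ATP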
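test system = CHO parental line | reagent = ATP stimulus | measured by = intracellular calcium via Fluo-8 no-wash fluorescent dye | control set = ATP and no-ATP DMSO wells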
GPR7 antagonist = GPR7 receptor antagonists, primary screen, cell-based, fluorescence, single concentration; Neuropeptides B/W receptor type 1 (Homo sapiens), P48145; GPR7-expressing cells, fluorescence antagonist assay; inhibition, % at 4.4 µM; 290,000 tested, 1.1% active; AID 1861, 2009; in the data active means inhibition above about 16%, passing the limit was not always enough;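 further: cells stimulated with the agonist NPW; 0% = agonist with vehicle and 100% = vehicle without agonist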
OX1R antag-2 = antagonists of human orexin 1 receptor (OX1R); Orexin/Hypocretin receptor type 1 (Homo sapiens), O43613; OX1R-expressing cells, FRET antagonist read-out; inhibition, % at 6.6 µM; 330,000 tested, 1.8% active; AID 485270, 2010; in the data active means inhibition mostly above about 38%, no sharp cut-off; inactive means mostly below about 40%;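 further: 0% = agonist challenge alone and 100% = reference antagonist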
GalR3 conf = GalR3 antagonist hit confirmation, cell-based, fluorescence, triplicate; HEK293 GalR3 CNG cAMP biosensor, membrane potential fluorescence; galR3 fused to GalR1 carboxy tail; challenged with forskolin and galanin at EC90; inhibition, % at 3 µM; 1,600 tested, 59% active; shares compounds with GalR3 antag;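 active means inhibition above the primary screen's cutoff, the mean inhibition of all screened compounds plus 3 SD, cut at about 13% in these data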;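 further: 0% = forskolin plus galanin and 100% = forskolin alone with DMSO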
CNG parental = nonspecific cAMP agonists in parental HEK-CNG cells, counter-screen for GalR3 antagonist project, cell-based, fluorescence, high throughput; shares compounds with GalR3 antag; HEK293-CNG parental cells, cAMP membrane potential fluorescence; normalised: DMSO wells 0%, forskolin wells 100%; activation, % at 3 µM; 1,600 tested, 10% active; AID 652268, 2013; in the data active means activation above about 1.3%
* marks the source's active call; other numbers are inactive results; . = not tested or not shown. Shown are actives, neighbours in structure and some others; about 3.1% of the full set was active somewhere.

SMILES	GalR3 antag	OX1R antag-1	CHO parental Ca	GPR7 antagonist	OX1R antag-2	GalR3 conf	CNG parental
Cc1ccc(N=C2NC(=O)/C(=C/c3cccn3C)S2)cc1	-3.9	20.6	-16.3	-5.4	16.6	.	.
COc1cc(/C=C/C(=O)OCC(=O)NNC(=O)c2cc(Cl)ccc2OC)ccc1O	-7.9	-17.1	-11.2	.	3.4	.	.
C=CCc1cccc(CNc2cnc3ccccc3c2)c1O	59.9*	21.3	72.3*	6.8	49.5	89.5*	-1.2
O=C(Nc1ccc(S(=O)(=O)N2CCCC2)cc1)c1ccc(CN2CCOCC2)cc1	106.9*	-26.7	-9.0	16.2	11.9	64.1*	0.2
O=C(OCc1ccccc1)c1c(-c2ccccc2)oc2c1C(OCCO)CCC2 (stereo not drawn)	-2.9	.	.	.	.	.	.
Cc1ccc(NC(=O)CSc2nnc(-c3cccnc3)s2)cc1	1.2	3.3	4.4	15.5	19.9	.	.
Cc1ccc(CNc2ncnc3ccc(-c4ccc(CO)o4)cc23)o1	-5.9	.	.	.	.	.	.
Cc1ccc(S(=O)(=O)Nc2ccccc2OC(C(=O)OC(C)(C)C)C(=O)OC(C)(C)C)cc1	-8.5	.	.	.	.	.	.
CCN(CC(=O)Nc1ccc2c(c1)OCCO2)C(=O)/C=C/c1ccc(F)cc1	12.8*	-16.9	-12.6	5.8	2.6	28.2*	2.4*
CCOC(=O)C1(C)CCCN1C(=O)c1cc(F)ccc1C (stereo not drawn)	-4.7	.	.	.	.	.	.
O=C(NCc1ccccc1)c1cccc(COc2cc(Cl)ccc2Cl)c1	-5.5	-25.4	-21.0	-8.8	48.0	.	.
N#CCC(=O)Nc1ccc(C(=O)OCC(=O)c2ccc3c(c2)NC(=O)CO3)cc1	13.0*	-1.9	-0.4	.	-3.7	8.3	-0.5
O=C(NC1CCCCC1c1ccccc1)c1ccccc1 (stereo not drawn)	16.0*	.	.	.	.	4.3	-0.3
Cc1cc(S(=O)(=O)NCc2ccncc2)c(C)cc1Br	104.2*	12.0	46.1*	13.5	26.2	110.8*	-0.3
O=C(N/N=C/c1ccc2cccc(OCc3ccccc3)c2n1)c1ccc(Br)cc1	-5.3	-14.1	-23.9	-15.4	11.7	.	.
COC(=O)c1cc2c(c3c4cc(OC)ccc4n(S(C)(=O)=O)c13)C(=O)N(C)C2	-5.8	.	.	.	.	.	.
CCc1ccc(/C=C2/Sc3ccccc3N(CC(=O)NCCCOC)C2=O)cc1	.	-6.0	-13.0	6.5	17.7	.	.
N=c1oc2cc(O)ccc2cc1C(=O)Nc1nc2ccccc2s1	-2.2	1.7	-0.1	-4.2	37.4	.	.
O=C(O)c1ccc(NCc2ccncc2)cc1	-7.7	1.6	-14.0	10.4	8.4	.	.
CCN1C(=O)CSC1=Nc1ccc(C(=O)OC)cc1	-1.1	.	.	.	.	.	.
CCN(CC)S(=O)(=O)c1ccc(NC(=O)c2ccc(OCC3CCCO3)cc2)cc1 (stereo not drawn)	34.5*	10.7	-4.0	.	7.0	104.2*	-0.3
O=C(Cc1ccccc1F)Nc1cc(S(=O)(=O)N2CCCCC2)ccc1N1CCOCC1	-3.2	.	.	.	.	.	.
CCOc1cc(S(=O)(=O)NCc2ccncc2)ccc1Cl	102.2*	14.4	38.0*	9.3	26.0	126.0*	-0.5
Cc1csc2ncnc(NCCc3ccccn3)c12	96.8*	1.9	7.5	-5.0	26.0	83.9*	-0.2
Cc1ccc(S(=O)(=O)N2CC3C(=O)C[C@@H](c4ccccc4)N(S(=O)(=O)c4cccc(Cl)c4)C3CC2c2ccccc2)cc1 (stereo partly drawn)	-5.3	.	.	.	.	.	.
SMILES	GalR3 antag	OX1R antag-1	CHO parental Ca	GPR7 antagonist	OX1R antag-2	GalR3 conf	CNG parental
CCOc1ccc(S(=O)(=O)NCc2ccncc2)cc1	90.9*	-1.4	3.5	20.8*	24.9	107.8*	-0.3
COc1ccc([C@H]2C=C(C(=O)O)O[C@@H](OCCCCO)C2)cc1	17.5*	-1.5	-5.9	.	31.9	-1.2	0.4
CCN1/C(=C/c2sc(-c3ccccc3C)c[n+]2C)Sc2ccccc21	50.5*	.	.	47.2*	.	72.2*	2.2*
Nc1cccnc1Oc1ccc(F)cc1F	-5.7	-3.4	-4.7	-13.2	-0.7	.	.
COc1ccc(CC(=O)Nc2cccc(S(=O)(=O)N3CCCCCC3)c2)cc1OC	104.5*	4.1	48.8*	5.8	22.8	99.2*	-0.8
COc1ccc(CCNc2ccc(N3C(=O)CC(C)C3=O)cc2[N+](=O)[O-])cc1OC (stereo not drawn)	59.0*	27.8	54.5*	-5.2	58.6	103.6*	-0.6
C=C(C)Cn1c2ccc(NC(=O)NCc3ccc(F)cc3)cc2c(=O)n1C	-7.8	.	.	.	.	.	.
CC(=O)N1CCc2cc(S(=O)(=O)NCCC3=CCCCC3)ccc21	82.0*	38.4	37.7*	1.3	42.0	79.9*	-0.1
O=C(/C=C/c1ccccc1[N+](=O)[O-])N1CCCCC1	-3.4	-16.4	-7.5	6.9	24.5	.	.
COc1ccc(S(=O)(=O)NCc2ccccn2)cc1	14.6*	-12.0	-9.0	3.2	9.6	19.8*	0.2
N#CCSc1nc(N)c(C#N)c(C2CCCCC2)c1C#N	72.1*	-22.9	-16.9	-13.4	12.6	88.1*	-0.3
CN(Cc1nccn1C)C(=O)c1cc(COc2ccc3ncccc3c2)on1	-4.1	-8.6	3.4	-3.5	15.7	.	.
CC(C)CC(NC(=O)OCc1ccccc1)C(=O)NCC(=O)NCC(=O)OCc1ccccc1 (stereo not drawn)	-7.7	.	.	.	.	.	.
O=C(N/N=C/c1cc(Br)ccc1O)C(=O)Nc1ccccc1OC(F)(F)C(F)F	14.6*	0.9	-9.0	-9.2	30.8	57.4*	-1.8
CCn1c(N2CCN(C(=O)c3ccco3)CC2)nc2ccccc21	-2.9	0.5	-13.9	-6.4	1.8	.	.
O=C(Oc1c(Cl)cc(Cl)c2cccnc12)c1cccs1	-4.6	2.3	21.5	-3.3	21.2	.	.
Cn1c(SCC2CCCO2)nnc1-c1ccncc1 (stereo not drawn)	1.4	-6.3	-9.2	-13.7	-7.6	.	.

Screens from PubChem BioAssay.
